Assay results from ChEMBL document CHEMBL1667823, “Design and synthesis of 4-arylpiperidinyl amide and N-arylpiperdin-3-yl-cyclopropane carboxamide derivatives as novel melatonin receptor ligands” (Bioorg Med Chem Lett, 2011).

Tested on: CHO-Galpha16
Experiment: Intrinsic activity at rat MT1 receptor expressed in CHO-Galpha16 cells assessed as Ca2+ mobilization after 20 mins by FLIPR assay relative to ramelteon
Type: cell-based
Conditions: not given
Method in brief: (§1)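 CHO-Galpha16 cells expressing rat MT1 or MT2, plated 24 h ahead, loaded with Fluo4-AM (1.5 final) plus pluronic acid in HBSS/20 mM HEPES/0.1% BSA pH 7.4 with 2.5 mM probenecid, 1 h at 37 °C, then washed. Ca2+ read by FLIPR. Agonist mode: 15 s baseline, compound added, 3 min read. Antagonist mode: compound preincubated 20 min at room temperature, then melatonin at EC80, 3 min read.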

| SMILES | Intrinsic activity |
| --- | --- |
| COc1cccc(C2CCN(C(=O)c3ccccc3)CC2)c1 | 12% |
| COc1ccc(C2CCN(C(C)=O)CC2)cc1 | 34% |
| COc1cccc(C2CCN(C(=O)[C@H]3C[C@@H]3C)CC2)c1 | 19% |
| COc1cccc(C2CCN(C(=O)C(C)C)CC2)c1 | 87% |
| COc1cccc(-c2cccc(NC(=O)C3CC3)n2)c1 | 15% |
| O=C(N[C@H]1CCCN(c2cccc(OC(F)(F)F)c2)C1)C1CC1 | 1% |
| CCC(=O)N1CCC(c2cccc(OC)c2)CC1 | 31% |
| COc1cccc(C2CCN(C(=O)C3CCCCC3)CC2)c1 | 42% |
| COc1cccc(N2CC(NC(=O)C3CC3)Cc3ccccc32)c1 (racemic) | 84% |
| COc1ccc2[nH]cc(CCNC(C)=O)c2c1 [MELATONIN] | 97% |
| COc1cccc(N2CCCC(NC(=O)C3CC3)C2)c1 (racemic) | 85% |
| O=C(N[C@H]1CCCN(c2cccc(OCCO)c2)C1)C1CC1 | 3% |
| COc1ccc(C2CCN(C(=O)C3CC3)CC2)cc1 | 58% |
| Cc1cccc(C2CCN(C(=O)C3CC3)CC2)c1 | 0.4% |
| COc1cccc(C2CCN(C(=O)C3CCCC3)CC2)c1 | 67% |

Biological target: not listed separately
Experiment: Agonist activity at human MT2 receptor
Type: functional
Conditions: not given

| Ki | SMILES |
| --- | --- |
| 2.6 nM | CCCC(=O)N[C@H]1CCN(c2cccc(OC)c2)C1 |

Tested on: not listed separately
Experiment: Binding affinity to rat MT1 receptor expressed in CHO-Galpha16 cells assessed as Ca2+ mobilization after 20 mins by FLIPR assay
Type: cell-based
Conditions: not given
Method in brief: as §1

| EC50 | SMILES |
| --- | --- |
| > 10000 nM | COc1cccc(C2CCN(C(=O)c3ccccc3)CC2)c1 |
| 98 nM | COc1cccc(C2CCN(C(=O)C(C)C)CC2)c1 |
| > 10000 nM | COc1cccc(-c2cccc(NC(=O)C3CC3)n2)c1 |
| 1300 nM | CCC(=O)N1CCC(c2cccc(OC)c2)CC1 |
| 170 nM | COc1cccc(N2CC(NC(=O)C3CC3)Cc3ccccc32)c1 (racemic) |
| 9.7 nM | COc1cccc(N2CCCC(NC(=O)C3CC3)C2)c1 (racemic) |
| > 10000 nM | COc1ccc(C2CCN(C(=O)C3CC3)CC2)cc1 |

The remaining lines, values behind:

| SMILES | EC50 |
| --- | --- |
| COc1ccc(C2CCN(C(C)=O)CC2)cc1 | 1700 nM |
| COc1cccc(C2CCN(C(=O)[C@H]3C[C@@H]3C)CC2)c1 | 610 nM |
| O=C(N[C@H]1CCCN(c2cccc(OC(F)(F)F)c2)C1)C1CC1 | > 10000 nM |
| COc1cccc(C2CCN(C(=O)C3CCCCC3)CC2)c1 | 7500 nM |
| COc1ccc2[nH]cc(CCNC(C)=O)c2c1 [MELATONIN] | 0.56 nM |
| O=C(N[C@H]1CCCN(c2cccc(OCCO)c2)C1)C1CC1 | > 10000 nM |
| Cc1cccc(C2CCN(C(=O)C3CC3)CC2)c1 | > 10000 nM |
| COc1cccc(C2CCN(C(=O)C3CCCC3)CC2)c1 | 210 nM |

Biological target: not listed separately
Experiment: Ratio of Ki for rat MT1 to Ki for rat MT2
Conditions: not given
Method in brief: (§2)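 Rat MT1 or MT2 membranes from CHO-Galpha16 cells incubated with [3H]-melatonin (0.5 nM final, 80 Ci/mmol) in 50 mM Tris/HCl pH 7.4, 5 mM MgCl2. Nonspecific binding defined with excess melatonin. Stopped by rapid GF/B filtration with five ice-cold washes. Ki from IC50 via Cheng–Prusoff.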

| Ki ratio (MT1/MT2) | SMILES |
| --- | --- |
| 5.6 | COc1cccc(N2CCCC(NC(=O)C3CC3)C2)c1 (racemic) |

Organism: Rattus norvegicus
Experiment: Intrinsic activity at rat MT2 receptor expressed in CHO-Galpha16 cells assessed as Ca2+ mobilization after 20 mins by FLIPR assay relative to agomelatine
Type: cell-based
Conditions: not given
Method in brief: as §1

| SMILES | Intrinsic activity |
| --- | --- |
| COc1cccc(C2CCN(C(=O)c3ccccc3)CC2)c1 | 60% |
| COc1ccc(C2CCN(C(C)=O)CC2)cc1 | 140% |
| COc1cccc(C2CCN(C(=O)[C@H]3C[C@@H]3C)CC2)c1 | 65% |
| COc1cccc(C2CCN(C(=O)C(C)C)CC2)c1 | 76% |
| COc1cccc(-c2cccc(NC(=O)C3CC3)n2)c1 | 57% |
| O=C(N[C@H]1CCCN(c2cccc(OC(F)(F)F)c2)C1)C1CC1 | 53% |
| CCC(=O)N1CCC(c2cccc(OC)c2)CC1 | 66% |
| COc1cccc(C2CCN(C(=O)C3CCCCC3)CC2)c1 | 36% |
| COc1cccc(N2CC(NC(=O)C3CC3)Cc3ccccc32)c1 (racemic) | 35% |
| COc1ccc2[nH]cc(CCNC(C)=O)c2c1 [MELATONIN] | 97% |
| COc1cccc(N2CCCC(NC(=O)C3CC3)C2)c1 (racemic) | 99% |
| O=C(N[C@H]1CCCN(c2cccc(OCCO)c2)C1)C1CC1 | 12% |
| COc1ccc(C2CCN(C(=O)C3CC3)CC2)cc1 | 94% |
| Cc1cccc(C2CCN(C(=O)C3CC3)CC2)c1 | 15% |
| COc1cccc(C2CCN(C(=O)C3CCCC3)CC2)c1 | 74% |

Tested on: CHO-Galpha16
Experiment: Inhibition of rat MT2 receptor expressed in CHO-Galpha16 cells relative to control
Type: cell-based
Conditions: dose or concentration not given here
Method in brief: as §1

| SMILES | inhibition |
| --- | --- |
| O=C(N[C@H]1CCCN(c2cccc(OCCO)c2)C1)C1CC1 | 94% |

Biological target: not listed separately
Experiment: Agonist activity at human MT1 receptor
Type: functional
Conditions: not given

| Ki | SMILES |
| --- | --- |
| 3.7 nM | CCCC(=O)N[C@H]1CCN(c2cccc(OC)c2)C1 |

Tested on: not listed separately
Experiment: Binding affinity to rat MT2 receptor expressed in CHO-Galpha16 cells assessed as Ca2+ mobilization after 20 mins by FLIPR assay
Type: cell-based
Conditions: not given
Method in brief: as §1

| EC50 | SMILES |
| --- | --- |
| 4400 nM | COc1cccc(C2CCN(C(=O)c3ccccc3)CC2)c1 |
| 19 nM | COc1cccc(C2CCN(C(=O)C(C)C)CC2)c1 |
| 1200 nM | COc1cccc(-c2cccc(NC(=O)C3CC3)n2)c1 |
| 42 nM | CCC(=O)N1CCC(c2cccc(OC)c2)CC1 |
| 50 nM | COc1cccc(N2CC(NC(=O)C3CC3)Cc3ccccc32)c1 (racemic) |
| 2.9 nM | COc1cccc(N2CCCC(NC(=O)C3CC3)C2)c1 (racemic) |
| 5000 nM | COc1ccc(C2CCN(C(=O)C3CC3)CC2)cc1 |

Further lines, the compound ahead of its results:

| SMILES | EC50 |
| --- | --- |
| COc1ccc(C2CCN(C(C)=O)CC2)cc1 | 3400 nM |
| COc1cccc(C2CCN(C(=O)[C@H]3C[C@@H]3C)CC2)c1 | 140 nM |
| O=C(N[C@H]1CCCN(c2cccc(OC(F)(F)F)c2)C1)C1CC1 | 12 nM |
| COc1cccc(C2CCN(C(=O)C3CCCCC3)CC2)c1 | 2800 nM |
| COc1ccc2[nH]cc(CCNC(C)=O)c2c1 [MELATONIN] | 1.1 nM |
| O=C(N[C@H]1CCCN(c2cccc(OCCO)c2)C1)C1CC1 | > 10000 nM |
| Cc1cccc(C2CCN(C(=O)C3CC3)CC2)c1 | > 10000 nM |
| COc1cccc(C2CCN(C(=O)C3CCCC3)CC2)c1 | 110 nM |

Tested on: not listed separately
Experiment: Displacement of [3H]melatonin from rat MT1 receptor expressed in CHO-Galpha16 cells
Type: cell-based
Conditions: not given
Method in brief: as §2

| IC50 | SMILES | Ki |
| --- | --- | --- |
| 3800 nM | COc1cccc(-c2cccc(NC(=O)C3CC3)n2)c1 | 1500 nM |
| > 10000 nM | COc1cccc(N2CCCC(NC(=O)C3CC3)C2)c1 (racemic) | 15 nM |

The next lines start with the compound.

| SMILES | IC50 | Ki |
| --- | --- | --- |
| COc1cccc(C2CCN(C(=O)c3ccccc3)CC2)c1 |  | 650 nM |
| COc1ccc(C2CCN(C(C)=O)CC2)cc1 |  | 4700 nM |
| COc1cccc(C2CCN(C(=O)[C@H]3C[C@@H]3C)CC2)c1 |  | 150 nM |
| COc1cccc(C2CCN(C(=O)C(C)C)CC2)c1 |  | 160 nM |
| O=C(N[C@H]1CCCN(c2cccc(OC(F)(F)F)c2)C1)C1CC1 | 2100 nM | 190 nM |
| CCC(=O)N1CCC(c2cccc(OC)c2)CC1 |  | 810 nM |
| COc1cccc(N2CC(NC(=O)C3CC3)Cc3ccccc32)c1 (racemic) |  | 75 nM |
| CCOc1cccc(C2CCN(C(=O)C3CC3)CC2)c1 |  | 5700 nM |
| COc1ccc2[nH]cc(CCNC(C)=O)c2c1 [MELATONIN] |  | 0.99 nM |
| O=C(N[C@H]1CCCN(c2cccc(OCCO)c2)C1)C1CC1 | 930 nM | 610 nM |
| COc1ccc(C2CCN(C(=O)C3CC3)CC2)cc1 |  | 1100 nM |

Tested on: CHO-Galpha16
Experiment: Inhibition of rat MT1 receptor expressed in CHO-Galpha16 cells relative to control
Type: cell-based
Parameters: concentration or dose not given beside the values
Conditions: dose or concentration not given here
Method in brief: as §1

| SMILES | inhibition |
| --- | --- |
| COc1cccc(-c2cccc(NC(=O)C3CC3)n2)c1 | 41% |
| O=C(N[C@H]1CCCN(c2cccc(OC(F)(F)F)c2)C1)C1CC1 | 95% |
| O=C(N[C@H]1CCCN(c2cccc(OCCO)c2)C1)C1CC1 | 91% |

Tested on: not listed separately
Experiment: Displacement of [3H]melatonin from rat MT2 receptor expressed in CHO-Galpha16 cells
Type: cell-based
Conditions: not given
Method in brief: as §2

| IC50 | SMILES | Ki |
| --- | --- | --- |
|  | COc1cccc(C2CCN(C(=O)c3ccccc3)CC2)c1 | 110 nM |
|  | COc1ccc(C2CCN(C(C)=O)CC2)cc1 | 360 nM |
|  | COc1cccc(C2CCN(C(=O)[C@H]3C[C@@H]3C)CC2)c1 | 35 nM |
|  | COc1cccc(C2CCN(C(=O)C(C)C)CC2)c1 | 31 nM |
|  | COc1cccc(-c2cccc(NC(=O)C3CC3)n2)c1 | 83 nM |
|  | O=C(N[C@H]1CCCN(c2cccc(OC(F)(F)F)c2)C1)C1CC1 | 66 nM |
|  | CCC(=O)N1CCC(c2cccc(OC)c2)CC1 | 150 nM |
|  | COc1cccc(N2CC(NC(=O)C3CC3)Cc3ccccc32)c1 (racemic) | 6.7 nM |
|  | CCOc1cccc(C2CCN(C(=O)C3CC3)CC2)c1 | 4100 nM |
|  | COc1ccc2[nH]cc(CCNC(C)=O)c2c1 [MELATONIN] | 0.58 nM |
| > 10000 nM | COc1cccc(N2CCCC(NC(=O)C3CC3)C2)c1 (racemic) | 2.7 nM |
| 31 nM | O=C(N[C@H]1CCCN(c2cccc(OCCO)c2)C1)C1CC1 | 150 nM |
|  | COc1ccc(C2CCN(C(=O)C3CC3)CC2)cc1 | 870 nM |
